Experimental data as given in ChEMBL document CHEMBL5058577, “EUbOPEN Chemogenomics Library 2 (Multiplex)” (2022).

Test system: U2OS
Assay: Multiplex assay against U2OS
Assay type: toxicity, cell-based
Conditions: human
In short: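 Compound was added to live cells that had been stained at seeding with Hoechst33342, BioTracker Green Microtubule Cytoskeleton Dye, MitoTracker Red and Annexin V Alexa Fluor 680, and imaging followed on a CQ1 microscope at 37°C and 5% CO2. CellPathfinder machine-learning gating divided cells into Hoechst high-intensity objects or normal cells, normal cells into healthy, pyknosed or fragmented nuclei, and pyknosed cells into mitotic or apoptotic. Tubulin, mitochondrial-mass and membrane-permeability phenotypes are per cents of healthy-nucleus cells.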

[1] = 12 h, 1 µM, compound concentration 1 uM, replicate 1
[2] = 12 h, 1 µM, compound concentration 1 uM, replicate 2
[3] = 12 h, 10 µM, compound concentration 10 uM, replicate 1
[4] = 12 h, 10 µM, compound concentration 10 uM, replicate 2
[5] = 24 h, 1 µM, compound concentration 1 uM, replicate 1
[6] = 24 h, 1 µM, compound concentration 1 uM, replicate 2
[7] = 24 h, 10 µM, compound concentration 10 uM, replicate 1
[8] = 24 h, 10 µM, compound concentration 10 uM, replicate 2
[9] = 48 h, 1 µM, compound concentration 1 uM, replicate 1
[10] = 48 h, 1 µM, compound concentration 1 uM, replicate 2
[11] = 48 h, 10 µM, compound concentration 10 uM, replicate 1
[12] = 48 h, 10 µM, compound concentration 10 uM, replicate 2

Compound: COc1cc2nc(N3CCN(C(=O)COc4c(OC)cccc4C(C)C)CC3)nc(N)c2cc1OC.Cl.Cl
- Population Apoptotic (%) [1]: 67%
- Population Fragmented Nuclei (%) [1]: 21%
- Population Healthy Nuclei (%) [1]: 66%
- Population Hoechst High Intensity Objects (%) [1]: 3%
- Population Membrane Permeable-Phenotype (%) [1]: 10%
- Population Mitochondria Different-Phenotype (%) [1]: 5%
- Population Mitotic Cells (%) [1]: 32%
- Population Normal (%) [1]: 96%
- Population Pyknosed Nuclei (%) [1]: 11%
- Population Tubulin-Different-Phenotype (%) [1]: 6%
- Total Cell Count [1]: 256
- Population Apoptotic (%) [2]: 33%
- Population Fragmented Nuclei (%) [2]: 10%
- Population Healthy Nuclei (%) [2]: 84%
- Population Hoechst High Intensity Objects (%) [2]: 2%
- Population Mitochondria Different-Phenotype (%) [2]: 6%
- Population Mitotic Cells (%) [2]: 66%
- Population Normal (%) [2]: 97%
- Population Pyknosed Nuclei (%) [2]: 4%
- Total Cell Count [2]: 136
- Population Apoptotic (%) [3]: 55%
- Population Fragmented Nuclei (%) [3]: 30%
- Population Healthy Nuclei (%) [3]: 43%
- Population Hoechst High Intensity Objects (%) [3]: 3%
- Population Membrane Permeable-Phenotype (%) [3]: 60%
- Population Mitochondria Different-Phenotype (%) [3]: 55%
- Population Mitotic Cells (%) [3]: 44%
- Population Normal (%) [3]: 96%
- Population Pyknosed Nuclei (%) [3]: 25%
- Population Tubulin-Different-Phenotype (%) [3]: 75%
- Total Cell Count [3]: 233
- Population Apoptotic (%) [4]: 66%
- Population Fragmented Nuclei (%) [4]: 19%
- Population Healthy Nuclei (%) [4]: 48%
- Population Hoechst High Intensity Objects (%) [4]: 0%
- Population Membrane Permeable-Phenotype (%) [4]: 54%
- Population Mitochondria Different-Phenotype (%) [4]: 65%
- Population Mitotic Cells (%) [4]: 33%
- Population Normal (%) [4]: 99%
- Population Pyknosed Nuclei (%) [4]: 32%
- Population Tubulin-Different-Phenotype (%) [4]: 68%
- Total Cell Count [4]: 151
- Population Apoptotic (%) [5]: 84%
- Population Fragmented Nuclei (%) [5]: 21%
- Population Healthy Nuclei (%) [5]: 67%
- Population Hoechst High Intensity Objects (%) [5]: 3%
- Population Membrane Permeable-Phenotype (%) [5]: 6%
- Population Mitochondria Different-Phenotype (%) [5]: 8%
- Population Mitotic Cells (%) [5]: 15%
- Population Normal (%) [5]: 96%
- Population Pyknosed Nuclei (%) [5]: 11%
- Population Tubulin-Different-Phenotype (%) [5]: 4%
- Total Cell Count [5]: 297
- Population Apoptotic (%) [6]: 80%
- Population Fragmented Nuclei (%) [6]: 15%
- Population Healthy Nuclei (%) [6]: 77%
- Population Hoechst High Intensity Objects (%) [6]: 0%
- Population Membrane Permeable-Phenotype (%) [6]: 10%
- Population Mitochondria Different-Phenotype (%) [6]: 7%
- Population Mitotic Cells (%) [6]: 20%
- Population Normal (%) [6]: 99%
- Population Pyknosed Nuclei (%) [6]: 6%
- Population Tubulin-Different-Phenotype (%) [6]: 5%
- Total Cell Count [6]: 154
- Population Apoptotic (%) [7]: 76%
- Population Fragmented Nuclei (%) [7]: 30%
- Population Healthy Nuclei (%) [7]: 36%
- Population Hoechst High Intensity Objects (%) [7]: 9%
- Population Membrane Permeable-Phenotype (%) [7]: 40%
- Population Mitochondria Different-Phenotype (%) [7]: 49%
- Population Mitotic Cells (%) [7]: 24%
- Population Normal (%) [7]: 90%
- Population Pyknosed Nuclei (%) [7]: 33%
- Population Tubulin-Different-Phenotype (%) [7]: 50%
- Total Cell Count [7]: 246
- Population Apoptotic (%) [8]: 87%
- Population Fragmented Nuclei (%) [8]: 20%
- Population Healthy Nuclei (%) [8]: 40%
- Population Hoechst High Intensity Objects (%) [8]: 12%
- Population Membrane Permeable-Phenotype (%) [8]: 49%
- Population Mitochondria Different-Phenotype (%) [8]: 50%
- Population Mitotic Cells (%) [8]: 12%
- Population Normal (%) [8]: 87%
- Population Pyknosed Nuclei (%) [8]: 39%
- Population Tubulin-Different-Phenotype (%) [8]: 60%
- Total Cell Count [8]: 185
- Population Apoptotic (%) [9]: 83%
- Population Fragmented Nuclei (%) [9]: 20%
- Population Healthy Nuclei (%) [9]: 70%
- Population Hoechst High Intensity Objects (%) [9]: 2%
- Population Membrane Permeable-Phenotype (%) [9]: 6%
- Population Mitochondria Different-Phenotype (%) [9]: 6%
- Population Mitotic Cells (%) [9]: 16%
- Population Normal (%) [9]: 97%
- Population Pyknosed Nuclei (%) [9]: 8%
- Population Tubulin-Different-Phenotype (%) [9]: 4%
- Total Cell Count [9]: 441
- Population Apoptotic (%) [10]: 75%
- Population Fragmented Nuclei (%) [10]: 16%
- Population Healthy Nuclei (%) [10]: 72%
- Population Hoechst High Intensity Objects (%) [10]: 3%
- Population Membrane Permeable-Phenotype (%) [10]: 7%
- Population Mitotic Cells (%) [10]: 25%
- Population Normal (%) [10]: 96%
- Population Pyknosed Nuclei (%) [10]: 11%
- Population Tubulin-Different-Phenotype (%) [10]: 6%
- Total Cell Count [10]: 225
- Population Apoptotic (%) [11]: 88%
- Population Fragmented Nuclei (%) [11]: 40%
- Population Healthy Nuclei (%) [11]: 21%
- Population Hoechst High Intensity Objects (%) [11]: 31%
- Population Membrane Permeable-Phenotype (%) [11]: 13%
- Population Mitochondria Different-Phenotype (%) [11]: 30%
- Population Mitotic Cells (%) [11]: 11%
- Population Normal (%) [11]: 68%
- Population Pyknosed Nuclei (%) [11]: 38%
- Population Tubulin-Different-Phenotype (%) [11]: 13%
- Total Cell Count [11]: 296
- Population Apoptotic (%) [12]: 93%
- Population Fragmented Nuclei (%) [12]: 24%
- Population Healthy Nuclei (%) [12]: 23%
- Population Hoechst High Intensity Objects (%) [12]: 32%
- Population Membrane Permeable-Phenotype (%) [12]: 27%
- Population Mitochondria Different-Phenotype (%) [12]: 10%
- Population Mitotic Cells (%) [12]: 6%
- Population Normal (%) [12]: 67%
- Population Pyknosed Nuclei (%) [12]: 51%
- Population Tubulin-Different-Phenotype (%) [12]: 24%
- Total Cell Count [12]: 180
